Laboratory results published in ChEMBL document CHEMBL3112527, “Quinoline-pyrimidine hybrids: synthesis, antiplasmodial activity, SAR, and mode of action studies” (J Med Chem, 2014).
In brackets after ≈: the same amount, converted by molar mass. Activity calls are given as the source filed them. No cut-off for these calls is given here.

Legend:
Human betaherpesvirus 5 [1] = test: Antiviral activity against Cytomegalovirus Davis infected in HEL cells assessed as inhibition of virus-induced cytopathicity; format: functional, organism-based
DNA [2] = test: Binding affinity to calf thymus DNA at 5:1 DNA to compound ratio by spectrophotometric analysis (reference value: 59.5 degC); format: nucleic-acid assay; conditions: Bos taurus
[3] = Cytotoxicity against human HeLa cells assessed as alteration of cell morphology by microscopic analysis; format: cell-based; conditions: read-out: MIC
Summary of the method: (§1)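 Cells (Vero, HEL, MDCK or HeLa) were exposed to a range of sample concentrations. The value reported is the concentration required to cause a microscopically detectable alteration of normal cell morphology.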

Feline coronavirus = test: Antiviral activity against Feline coronavirus infected in cat CRFK cells assessed as inhibition of virus-induced cytopathicity; format: functional, organism-based
Summary of the method: (§2)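 Confluent monolayers (HEL, Vero, HeLa or CrFK, as applicable) were inoculated with 100 CCID50 of virus, with 1 CCID50 being the dose that infects 50% of cultures. Infection ran in the presence of varying compound concentrations. Inhibition of virus-induced cytopathicity was scored against infected cultures left untreated.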

Escherichia coli = test: Binding affinity to Escherichia coli pUC18 DNA by fluorescence spectrophotometric analysis
Summary of the method: (§3)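 Steady-state fluorescence titration at ambient temperature, with excitation at 330 nm and emission at 376 nm. […] Binding constant derived from the emission changes.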

Human alphaherpesvirus 3 = test: Antiviral activity against Varicella-zoster virus infected in HEL cells assessed as inhibition of virus-induced cytopathicity; format: functional, organism-based
Sindbis virus = test: Antiviral activity against Sindbis virus infected in African green monkey Vero cells assessed as inhibition of virus-induced cytopathicity; format: functional, organism-based
Felid alphaherpesvirus 1 = test: Antiviral activity against Feline herpesvirus infected in cat CRFK cells assessed as inhibition of virus-induced cytopathicity; format: functional, organism-based; summary of the method: as §2
Influenza A virus H3N2 = test: Antiviral activity against Influenza A virus H3N2 infected in MDCK cells assessed as inhibition of virus-induced cytopathicity; format: functional, organism-based
Summary of the method: (§4)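 Confluent monolayers in 96-well plates were inoculated with 100 CCID50 of virus in the presence of varying concentrations of compound. Read-out was inhibition of virus-induced cytopathicity, compared with untreated infected cultures. Cytotoxicity was judged microscopically or by MTT viability staining.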

Ferriprotoporphyrin IX [4] = test: Binding affinity to monomeric Fe(III)PPIX at pH 5.6
Summary of the method: (§5)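 UV-vis titration of monomeric Fe(III)PPIX (2.4 μM) with stepwise additions of compound (0−69 μM, in DMSO), in aqueous DMSO. Buffer was 0.02 M HEPES at pH 7.4 or 0.02 M MES at pH 5.6. Decrease of the Soret band at 402 nm was followed. Association constants were calculated from the titration curves. Stoichiometry was taken from Job's plot.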

Human alphaherpesvirus 2 = test: Antiviral activity against HSV-2 G infected in HEL cells assessed as inhibition of virus-induced cytopathicity; format: functional, organism-based; conditions: strain G; summary of the method: as §2
Heme [5] = test: Binding affinity to heme assessed as inhibition of beta-hematin formation at 1.2 equiv after 1 hr by FT-IR spectroscopic analysis
Human alphaherpesvirus 1 [6] = test: Antiviral activity against HSV-1 KOS infected in HEL cells assessed as inhibition of virus-induced cytopathicity; format: functional, organism-based; summary of the method: as §2
[7] = Cytotoxicity against cat CRFK cells assessed as cell viability by MTS assay; format: cell-based, Felis catus
Summary of the method: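 CRFK cells were exposed to varying sample concentrations. Cell viability was measured with the colorimetric formazan-based MTS assay, and the 50% cytotoxic concentration (CC50) was derived from it.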

Human betaherpesvirus 5 [8] = test: Antiviral activity against Cytomegalovirus AD169 infected in HEL cells assessed as inhibition of virus-induced cytopathicity; format: functional, organism-based
[9] = Aqueous solubility of the compound in PBS buffer at pH 7.4 after 24 hrs by HPLC analysis; format: physicochemical; conditions: pH 7.4, 24 h
Ferriprotoporphyrin IX [10] = test: Binding affinity to monomeric Fe(III)PPIX at pH 7.4; summary of the method: as §5
Influenza A virus = test: Antiviral activity against influenza A virus H1N1 infected in MDCK cells assessed as inhibition of virus-induced cytopathicity; format: functional, organism-based; summary of the method: as §4
Coxsackievirus B4 [11] = test: Antiviral activity against Coxsackievirus B4 infected in human HeLa cells assessed as inhibition of virus-induced cytopathicity; format: functional, organism-based; summary of the method: as §2
Human alphaherpesvirus 1 [12] = test: Antiviral activity against thymidine kinase-negative acyclovir-resistant HSV-1 KOS infected in HEL cells assessed as inhibition of virus-induced cytopathicity; format: functional, organism-based; summary of the method: as §4
Vero = test: Cytotoxicity against African green monkey Vero cells assessed as alteration of cell morphology by microscopic analysis; format: cell-based; conditions: chlorocebus sabaeus; summary of the method: as §1
[13] = Selectivity index, ratio of CC50 for cat CRFK cells to IC50 for chloroquine-resistant asexual erythrocytic stage of Plasmodium falciparum Dd2; format: functional
Summary of the method: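 Ratio of CRFK CC50 (μM) to Dd2 IC50 […]. CC50 is the 50% cytotoxic concentration in feline kidney CRFK cells, measured as cell viability by colorimetric formazan-based MTS assay. Dd2 IC50 is from the parasite LDH growth-inhibition assay.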

Plasmodium falciparum [14] = test: Potency index, ratio of chloroquine IC50 to compound IC50 for chloroquine-resistant asexual erythrocytic stage of Plasmodium falciparum Dd2; format: functional
MDCK = test: Cytotoxicity against MDCK cells assessed as alteration of cell morphology by microscopic analysis; format: cell-based, Canis lupus familiaris; conditions: dog; summary of the method: as §1
Heme [15] = test: Binding affinity to mu-oxodimeric heme at pH 5.8
Summary of the method: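 μ-Oxo dimer heme (10 μM) in 20 mM phosphate buffer, pH 5.8, titrated stepwise with compound (0.3−16 μM). Decrease in absorbance at 362 nm was monitored, and the binding constant was calculated from the titration curve.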

Coxsackievirus B4 [16] = test: Antiviral activity against Coxsackievirus B4 infected in African green monkey Vero cells assessed as inhibition of virus-induced cytopathicity; format: functional, organism-based; summary of the method: as §2
HEL = test: Cytotoxicity against HEL cells assessed as alteration of cell morphology by microscopic analysis; format: cell-based; conditions: human; summary of the method: as §1
Plasmodium falciparum [17] = test: Antiplasmodial activity against chloroquine-resistant asexual erythrocytic stage of Plasmodium falciparum Dd2 assessed as parasite growth inhibition by lactate dehydrogenase assay; format: functional, organism-based
Summary of the method: (§6)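 Parasite lactate dehydrogenase assay (modified Makler method). Samples held as 20 mg/mL stocks in DMSO, diluted on test day. Full dose-response: starting at 10 μg/mL, 2-fold serial dilution in complete medium over 10 concentrations down to 0.02 μg/mL. Chloroquine, artesunate and MMV390048 served as references. IC50 from nonlinear dose-response curve fitting; mean of three independent experiments.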

Ferriprotoporphyrin IX [18] = test: Binding affinity to monomeric Fe(III)PPIX at 5 umol by mass spectra analysis
Summary of the method: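 Solution-phase mass spectra were recorded after adding monomeric heme (5 μmol) to the compound (5 μmol) in 40% aqueous DMSO. The region between 1008 and 1024 Da was examined for adduct signals.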

[19] = Solubility of the compound in octanol at pH 7.4 by HPLC analysis; format: physicochemical
Plasmodium falciparum [20] = test: Antiplasmodial activity against chloroquine-sensitive asexual erythrocytic stage of Plasmodium falciparum D10 assessed as parasite growth inhibition by lactate dehydrogenase assay; format: functional, organism-based; summary of the method: as §6
Punta Toro virus = test: Antiviral activity against Punta Toro virus infected in African green monkey Vero cells assessed as inhibition of virus-induced cytopathicity; format: functional, organism-based; summary of the method: as §2
[21] = tested on: Vesicular stomatitis virus; test: Antiviral activity against Vesicular stomatitis virus infected in HEL cells assessed as inhibition of virus-induced cytopathicity; format: functional, organism-based; summary of the method: as §4
Vaccinia virus = test: Antiviral activity against Vaccinia virus infected in HEL cells assessed as inhibition of virus-induced cytopathicity; format: functional, organism-based; conditions: Orthopoxvirus vaccinia; summary of the method: as §4
DNA [22] = test: Binding affinity to calf thymus DNA assessed as hypochromic shift at 66.6 uM after 5 mins by UV-spectrophotometric analysis; format: nucleic-acid assay; conditions: Bos taurus
[23] = tested on: Mammalian orthoreovirus 1; test: Antiviral activity against Reovirus 1 infected in African green monkey Vero cells assessed as inhibition of virus-induced cytopathicity; format: functional, organism-based; summary of the method: as §2
[24] = tested on: Vesicular stomatitis virus; test: Antiviral activity against Vesicular stomatitis virus infected in human HeLa cells assessed as inhibition of virus-induced cytopathicity; format: functional, organism-based; summary of the method: as §4
[25] = n-octanol-PBS buffer distribution coefficient, log D of the compound at pH 7.4 after 24 hrs by HPLC analysis; format: physicochemical
DNA [26] = test: Binding affinity to calf thymus DNA by fluorescence spectrophotometric analysis; format: nucleic-acid assay; conditions: Bos taurus; summary of the method: as §3
[27] = tested on: Respiratory syncytial virus; test: Antiviral activity against Respiratory syncytial virus infected in human HeLa cells assessed as inhibition of virus-induced cytopathicity; format: functional, organism-based; summary of the method: as §2
Ferriprotoporphyrin IX [28] = test: Binding affinity to monomeric Fe(III)PPIX by 1H NMR spectra analysis
Human respirovirus 3 = test: Antiviral activity against parainfluenza virus 3 infected in African green monkey Vero cells assessed as inhibition of virus-induced cytopathicity; format: functional, organism-based; summary of the method: as §2

In the case of Clc1ccc2c(NCCCNc3nccc(N4CCCCC4)n3)ccnc2c1, the inhibition (Human betaherpesvirus 5 [1]) is reported as “inactive”, the Tm (DNA [2]) is reported as 67.8 °C and the MCC [3] is reported as 100 µM. The inhibition (Feline coronavirus) was “inactive”, the log Ks (Escherichia coli) was 3.99 and the inhibition (Human alphaherpesvirus 3) was “inactive”. For the same molecule, the inhibition (Sindbis virus) was “inactive”, the inhibition (Felid alphaherpesvirus 1) was “inactive” and the inhibition (Influenza A virus H3N2) was “inactive”. For the same molecule, the log Ks (Ferriprotoporphyrin IX [4]) was 4.59, the inhibition (Human alphaherpesvirus 2) was “inactive” and the inhibition (Heme [5]) was “Active”. The inhibition (Human alphaherpesvirus 1 [6]) was “inactive”, the CC50 [7] was 9800 nM and the inhibition (Human betaherpesvirus 5 [8]) was “inactive”. The solubility [9] was 0.25 µM (≈ 0.0992 µg/mL), the log Ks (Ferriprotoporphyrin IX [10]) was 4.63 and the inhibition (Influenza A virus) was “inactive”. The inhibition (Coxsackievirus B4 [11]) was “inactive”, the inhibition (Human alphaherpesvirus 1 [12]) was “inactive” and the Activity (Vero) was “Non-toxic”. For the same molecule, the “Ratio CC50/IC50” value [13] was 228, the “Ratio IC50” value (Plasmodium falciparum [14]) was 3.2 and the Activity (MDCK) was “Non-toxic”. The log Ks (Heme [15]) was 5.84, the inhibition (Coxsackievirus B4 [16]) was “inactive” and the Activity (HEL) was “Non-toxic”. The IC50 (Plasmodium falciparum [17]) was 43 nM, the Activity (Ferriprotoporphyrin IX [18]) was “Active” and the solubility [19] was 1.74 µM (≈ 0.691 µg/mL). The IC50 (Plasmodium falciparum [20]) was 22.6 nM, the inhibition (Punta Toro virus) was “inactive” and the inhibition [21] was “inactive”. The inhibition (Vaccinia virus) was “inactive”, the Activity (DNA [22]) was 23% and the inhibition [23] was “inactive”. For the same molecule, the inhibition [24] was “inactive”, the logD at 24 h [25] was 0.845 and the log Ks (DNA [26]) was 3.64. The inhibition [27] was “inactive”, the Activity (Ferriprotoporphyrin IX [28]) was “Active” and the inhibition (Human respirovirus 3) was “inactive”.

With Clc1ccc2c(NCCCNc3nccc(N4CCOCC4)n3)ccnc2c1 the inhibition (Human betaherpesvirus 5 [1]) was “inactive”, the MCC [3] was greater than 100 µM and the inhibition (Feline coronavirus) was “inactive”. The inhibition (Human alphaherpesvirus 3) was “inactive”, the inhibition (Sindbis virus) was “inactive” and the inhibition (Felid alphaherpesvirus 1) was “inactive”. The inhibition (Influenza A virus H3N2) was “inactive”, the inhibition (Human alphaherpesvirus 2) was “inactive” and the inhibition (Human alphaherpesvirus 1 [6]) was “inactive”. For the same molecule, the CC50 [7] was greater than 100000 nM, the inhibition (Human betaherpesvirus 5 [8]) was “inactive” and the solubility [9] was 0.53 µM (≈ 0.211 µg/mL). The inhibition (Influenza A virus) was “inactive”, the inhibition (Coxsackievirus B4 [11]) was “inactive” and the inhibition (Human alphaherpesvirus 1 [12]) was “inactive”. The “Ratio CC50/IC50” value [13] was greater than 632, the inhibition (Coxsackievirus B4 [16]) was “inactive” and the IC50 (Plasmodium falciparum [17]) was 158 nM. The solubility [19] was 0.95 µM (≈ 0.379 µg/mL), the IC50 (Plasmodium falciparum [20]) was 55 nM and the inhibition (Punta Toro virus) was “inactive”. For the same molecule, the inhibition [21] was “inactive”, the inhibition (Vaccinia virus) was “inactive” and the inhibition [23] was “inactive”. For the same molecule, the inhibition [24] was “inactive”, the logD at 24 h [25] was 0.257 and the inhibition [27] was “inactive”. The inhibition (Human respirovirus 3) was “inactive”.
